# Laboratory results as given in ChEMBL document CHEMBL3098130, “Discovery of Novel Putative Inhibitors of UDP-GlcNAc 2-Epimerase as Potent Antibacterial Agents” (ACS Med Chem Lett, 2013).
# pKi: −log10 of the molar value.
# Assays:
# [1] = system: Shigella sonnei; experiment: Antibacterial activity against Shigella sonnei assessed as growth inhibition measured for 3 days by broth microdilution method; format: functional
# Method in brief: (§1)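 MIC by broth microdilution against a panel of Gram-positive and Gram-negative strains (ATCC-type numbers where given). Run in triplicate on three different days.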
# [2] = system: Mus musculus; experiment: Cmax in CD1 mouse at 25 mg/kg, ip; format: ADME, organism-based; design: dose 25 mg/kg, route intraperitoneal; conditions: in vivo
# Method in brief: (§2)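 Female CD-1 mice, single intraperitoneal dose of 25, 50 or 100 mg/kg; the 50 mg/kg BID group was dosed twice. Plasma levels were followed over time to derive tmax, Cmax, half-life, Vz, clearance and AUC. Time above MIC was taken against a 2000 ng/mL plasma threshold.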
# [3] = system: Pseudomonas aeruginosa; experiment: Antibacterial activity against Pseudomonas aeruginosa assessed as growth inhibition measured for 3 days by broth microdilution method; format: functional; method in brief: as §1
# [4] = system: Mus musculus; experiment: T>MIC in CD1 mouse at 50 mg/kg, ip bid; conditions: route intraperitoneal; method in brief: as §2
# [5] = system: Serratia marcescens; experiment: Antibacterial activity against Serratia marcescens assessed as growth inhibition measured for 3 days by broth microdilution method; format: functional; method in brief: as §1
# [6] = system: Proteus mirabilis; experiment: Antibacterial activity against Proteus mirabilis assessed as growth inhibition measured for 3 days by broth microdilution method; format: functional; method in brief: as §1
# [7] = system: Streptococcus agalactiae; experiment: Antibacterial activity against Streptococcus agalactiae 12386 assessed as growth inhibition measured for 3 days by broth microdilution method; format: functional; conditions: Streptococcus agalactiae, 12386, 72 h; method in brief: as §1
# [8] = system: Enterococcus faecium; experiment: Antibacterial activity against Enterococcus faecium 6569 assessed as growth inhibition measured for 3 days by broth microdilution method; format: functional; method in brief: as §1
# [9] = system: Mus musculus; experiment: Half life in CD1 mouse at 100 mg/kg, ip; format: ADME, organism-based; design: dose 100 mg/kg, route intraperitoneal; conditions: in vivo; method in brief: as §2
# [10] = system: Mus musculus; experiment: Toxicity in CD1 mouse assessed as mortality at < 100 mg/kg, ip; format: organism-based; design: dose 100 mg/kg, route intraperitoneal; conditions: in vivo
# Method in brief: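 Female CD-1 mice were given the compound intraperitoneally in the PK dose groups. Mortality and clinical observations were recorded.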
# [11] = system: Mus musculus; experiment: T>MIC in CD1 mouse at 50 mg/kg, ip; conditions: route intraperitoneal; method in brief: as §2
# [12] = system: Mus musculus; experiment: Apparent volume of distribution in CD1 mouse at 25 mg/kg, ip; format: ADME, organism-based; design: dose 25 mg/kg, route intraperitoneal; conditions: in vivo; method in brief: as §2
# [13] = system: Mus musculus; experiment: Half life in CD1 mouse at 25 mg/kg, ip; format: ADME, organism-based; design: dose 25 mg/kg, route intraperitoneal; conditions: in vivo; method in brief: as §2
# [14] = system: Mus musculus; experiment: Tmax in CD1 mouse at 100 mg/kg, ip; format: ADME, organism-based; design: dose 100 mg/kg, route intraperitoneal; conditions: in vivo; method in brief: as §2
# [15] = system: Mus musculus; experiment: AUC in CD1 mouse at 50 mg/kg, ip bid; format: ADME, organism-based, Plasma; design: dose 50 mg/kg, route intraperitoneal; conditions: in vivo; method in brief: as §2
# [16] = system: Mus musculus; experiment: T>MIC in CD1 mouse at 100 mg/kg, ip; conditions: route intraperitoneal; method in brief: as §2
# [17] = Aqueous solubility of the compound; format: physicochemical; conditions: buffer
# [18] = system: Bacillus atrophaeus; experiment: Antibacterial activity against Bacillus atrophaeus assessed as growth inhibition measured for 3 days by broth microdilution method; format: functional; method in brief: as §1
# [19] = Clearance in CD1 mouse at 100 mg/kg, ip; format: ADME, organism-based; design: dose 100 mg/kg, route intraperitoneal; conditions: in vivo
# Method in brief: (§3)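 Female CD-1 mice received the test compound intraperitoneally, either as a single dose (25, 50 or 100 mg/kg) or as 50 mg/kg BID. Exposure was followed over time, and clearance was reported in mL/h/kg together with tmax, Cmax, half-life, VZ and AUC.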
# [20] = system: Mus musculus; experiment: AUC in CD1 mouse at 25 mg/kg, ip; format: ADME, organism-based, Plasma; design: dose 25 mg/kg, route intraperitoneal; conditions: in vivo; method in brief: as §2
# [21] = Inhibition of Bacillus anthracis UDP-GlcNAc 2-epimerase using UDP-GlcNAc as substrate preincubated for 15 mins by UDP-ManNAc dehydrogenase-coupled assay
# [22] = Chemical stability in aqueous solution assessed as compound isomerization/degradation at pH 10 after 3 days by HPLC/NMR analysis; format: physicochemical; conditions: buffer, pH 10, 72 h
# [23] = system: Escherichia coli; experiment: Antibacterial activity against Escherichia coli assessed as growth inhibition measured for 3 days by broth microdilution method; format: functional; method in brief: as §1
# [24] = system: Mus musculus; experiment: Half life in CD1 mouse at 50 mg/kg, ip bid; format: ADME, organism-based; design: dose 50 mg/kg, route intraperitoneal; conditions: in vivo; method in brief: as §2
# [25] = system: Mus musculus; experiment: AUC in CD1 mouse at 100 mg/kg, ip; format: ADME, organism-based, Plasma; design: dose 100 mg/kg, route intraperitoneal; conditions: in vivo; method in brief: as §2
# [26] = system: Mus musculus; experiment: Tmax in CD1 mouse at 50 mg/kg, ip bid; format: ADME, organism-based; design: dose 50 mg/kg, route intraperitoneal; conditions: in vivo; method in brief: as §2
# [27] = system: Enterococcus faecalis; experiment: Antibacterial activity against Enterococcus faecalis 19433 assessed as growth inhibition measured for 3 days by broth microdilution method; format: functional; method in brief: as §1
# [28] = system: Mus musculus; experiment: Apparent volume of distribution in CD1 mouse at 50 mg/kg, ip; format: ADME, organism-based; design: dose 50 mg/kg, route intraperitoneal; conditions: in vivo; method in brief: as §2
# [29] = system: Mus musculus; experiment: T>MIC in CD1 mouse at 25 mg/kg, ip; conditions: route intraperitoneal; method in brief: as §2
# [30] = Clearance in CD1 mouse at 25 mg/kg, ip; format: ADME, organism-based; design: dose 25 mg/kg, route intraperitoneal; conditions: in vivo; method in brief: as §3
# [31] = system: Mus musculus; experiment: Cmax in CD1 mouse at 100 mg/kg, ip; format: ADME, organism-based; design: dose 100 mg/kg, route intraperitoneal; conditions: in vivo; method in brief: as §2
# [32] = system: Acinetobacter baumannii; experiment: Antibacterial activity against Acinetobacter baumannii assessed as growth inhibition measured for 3 days by broth microdilution method; format: functional; method in brief: as §1
# [33] = system: Mus musculus; experiment: Tmax in CD1 mouse at 50 mg/kg, ip; format: ADME, organism-based; design: dose 50 mg/kg, route intraperitoneal; conditions: in vivo; method in brief: as §2
# [34] = system: Mus musculus; experiment: AUC in CD1 mouse at 50 mg/kg, ip; format: ADME, organism-based, Plasma; design: dose 50 mg/kg, route intraperitoneal; conditions: in vivo; method in brief: as §2
# [35] = system: Candida albicans; experiment: Antifungal activity against Candida albicans assessed as growth inhibition measured for 3 days by broth microdilution method; format: functional; conditions: 72 h
# [36] = Clearance in CD1 mouse at 50 mg/kg, ip bid; format: ADME, organism-based; design: dose 50 mg/kg, route intraperitoneal; conditions: in vivo; method in brief: as §3
# [37] = system: Mus musculus; experiment: Tmax in CD1 mouse at 25 mg/kg, ip; format: ADME, organism-based; design: dose 25 mg/kg, route intraperitoneal; conditions: in vivo; method in brief: as §2
# [38] = system: Mus musculus; experiment: Apparent volume of distribution in CD1 mouse at 50 mg/kg, ip bid; format: ADME, organism-based; design: dose 50 mg/kg, route intraperitoneal; conditions: in vivo; method in brief: as §2
# [39] = system: Mus musculus; experiment: Half life in CD1 mouse at 50 mg/kg, ip; format: ADME, organism-based; design: dose 50 mg/kg, route intraperitoneal; conditions: in vivo; method in brief: as §2
# [40] = system: Mus musculus; experiment: Cmax in CD1 mouse at 50 mg/kg, ip bid; format: ADME, organism-based; design: dose 50 mg/kg, route intraperitoneal; conditions: in vivo; method in brief: as §2
# [41] = Clearance in CD1 mouse at 50 mg/kg, ip; format: ADME, organism-based; design: dose 50 mg/kg, route intraperitoneal; conditions: in vivo; method in brief: as §3
# [42] = system: Mus musculus; experiment: Cmax in CD1 mouse at 50 mg/kg, ip; format: ADME, organism-based; design: dose 50 mg/kg, route intraperitoneal; conditions: in vivo; method in brief: as §2
# [43] = system: Salmonella enterica; experiment: Antibacterial activity against Salmonella enterica assessed as growth inhibition measured for 3 days by broth microdilution method; format: functional; method in brief: as §1
# [44] = system: Staphylococcus epidermidis; experiment: Antibacterial activity against Staphylococcus epidermidis 13518 assessed as growth inhibition measured for 3 days by broth microdilution method; format: functional; conditions: Staphylococcus epidermidis, 13518, 72 h; method in brief: as §1
# [45] = system: Mus musculus; experiment: Apparent volume of distribution in CD1 mouse at 100 mg/kg, ip; format: ADME, organism-based; design: dose 100 mg/kg, route intraperitoneal; conditions: in vivo; method in brief: as §2
smiles,measurement,setting,value
O=C([O-])[C@H](Cc1ccccc1)N1C(=O)/C(=C\c2ccc(-c3ccc(Cl)c(Cl)c3)o2)NC1=S.[Na+],MIC,[1],> 25 µM
same,Cmax,[2],68 µg/mL
same,MIC,[3],> 25 µM
same,T>MIC,[4],18.3 h
same,MIC,[5],> 25 µM
same,MIC,[6],> 25 µM
same,MIC,[7],3.9 µM
same,MIC,[8],15.6 µM
same,t1/2,[9],2.2 h
same,Activity,[10],Non-toxic
same,T>MIC,[11],14.6 h
same,Vz,[12],0.5 L/kg
same,t1/2,[13],2.4 h
same,Tmax,[14],4.8 min
same,AUC,[15],1050 µg·h/mL
same,T>MIC,[16],19.4 h
same,solubility,[17],soluble
same,MIC,[18],7.8 µM
same,CL/F,[19],0.917 mL/min/kg
same,AUC,[20],170 µg·h/mL
same,pKi,[21],4.09
same,Stability,[22],Stable
same,MIC,[23],> 25 µM
same,t1/2,[24],3.4 h
same,AUC,[25],1800 µg·h/mL
same,Tmax,[26],3.08 h
same,MIC,[27],15.6 µM
same,Vz,[28],0.34 L/kg
same,T>MIC,[29],10.6 h
same,CL/F,[30],2.33 mL/min/kg
same,Cmax,[31],490 µg/mL
same,MIC,[32],> 25 µM
same,Tmax,[33],0.5 h
same,AUC,[34],480 µg·h/mL
same,MIC,[35],> 25 µM
same,CL/F,[36],0.783 mL/min/kg
same,Tmax,[37],4.8 min
same,Vz,[38],0.24 L/kg
same,t1/2,[39],2.3 h
same,Cmax,[40],320 µg/mL
same,CL/F,[41],1.67 mL/min/kg
same,Cmax,[42],140 µg/mL
same,MIC,[43],> 25 µM
same,MIC,[44],2 µM
same,Vz,[45],0.18 L/kg
